Measurements: ChEMBL document CHEMBL3046748, “Antifeedant effects of the limonoids from Entandrophragma candolei (Meliaceae) on the gram pod borer, Helicoverpa armigera (Lepidoptera: Noctuidae)” (J Agric Food Chem, 2003)
Values after ≈ are worked out from the molar mass of the structure shown. Active and inactive are the calls of the source. The calls are words filed in the database; no cut-off is given here.

How the values were obtained:
[1] = tested on: Helicoverpa armigera; experiment: Antifeedant activity against third-instar larva of Helicoverpa armigera assessed as decrease in food consumption at 2 to 10 ug/larva applied topically measured after 7 days relative to control; assay type: functional, organism-based
Method in brief: (§1)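 Larvae were dosed topically at 2-10 µg/larva in 0.5 µL acetone on the dorsal terga, with acetone-only controls. They were then fed untreated artificial diet, and diet consumption and weight gain were compared with controls over 7 d.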

[2] = tested on: Helicoverpa armigera; experiment: Antifeedant activity against Helicoverpa armigera fed on compound-treated artificial diet assessed as growth inhibition at 50 to 100 ppm after 3 days relative to control; assay type: functional
[3] = tested on: Helicoverpa armigera; experiment: Antifeedant activity against Helicoverpa armigera fed on compound-treated artificial diet assessed as inhibition of consumption at 100 ppm after 3 days relative to control; assay type: functional; settings: 72 h
[4] = tested on: Helicoverpa armigera; experiment: Antifeedant activity against fourth-instar larva of Helicoverpa armigera assessed as efficiency of conversion of ingested food at 10 ppm applied topically measured after 3 days (reference value: 20.3 +/- 2.7%); assay type: functional, Instar larval stage
[5] = tested on: Helicoverpa armigera; experiment: Antifeedant activity against fourth-instar larva of Helicoverpa armigera assessed as efficiency of conversion of ingested food at 5 ppm applied topically measured after 3 days (reference value: 20.3 +/- 2.7%); assay type: functional, Instar larval stage
[6] = tested on: Helicoverpa armigera; experiment: Antifeedant activity against fourth-instar larva of Helicoverpa armigera assessed as relative consumption rate ratio per unit weight per day at 10 ppm applied topically measured after 3 days (reference value: 3.85 +/- 0.9); assay type: functional
[7] = tested on: Helicoverpa armigera; experiment: Antifeedant activity against fourth-instar larva of Helicoverpa armigera assessed as relative consumption rate ratio per unit weight per day at 5 ppm applied topically measured after 3 days (reference value: 3.85 +/- 0.9); assay type: functional
[8] = tested on: Helicoverpa armigera; experiment: Antifeedant activity against fourth-instar larva of Helicoverpa armigera assessed as relative growth rate ratio per unit weight per day at 10 ppm applied topically measured after 3 days (reference value: 0.8 +/- 0.03); assay type: functional
[9] = tested on: Helicoverpa armigera; experiment: Antifeedant activity against fourth-instar larva of Helicoverpa armigera assessed as relative growth rate ratio per unit weight per day at 5 ppm applied topically measured after 3 days (reference value: 0.8 +/- 0.03); assay type: functional
[10] = tested on: Helicoverpa armigera; experiment: Antifeedant activity against fourth-instar larva of Helicoverpa armigera fed on compound treated artificial diet assessed as efficiency of conversion of ingested food at 100 ppm after 3 days (reference value: 20.3 +/- 2.7%); assay type: functional, Instar larval stage
[11] = tested on: Helicoverpa armigera; experiment: Antifeedant activity against fourth-instar larva of Helicoverpa armigera fed on compound treated artificial diet assessed as efficiency of conversion of ingested food at 50 ppm after 3 days (reference value: 20.3 +/- 2.7%); assay type: functional, Instar larval stage
[12] = tested on: Helicoverpa armigera; experiment: Antifeedant activity against fourth-instar larva of Helicoverpa armigera fed on compound treated artificial diet assessed as relative consumption rate ratio per unit weight per day at 100 ppm after 3 days (reference value: 3.85 +/- 0.9); assay type: functional
[13] = tested on: Helicoverpa armigera; experiment: Antifeedant activity against fourth-instar larva of Helicoverpa armigera fed on compound treated artificial diet assessed as relative consumption rate ratio per unit weight per day at 50 ppm after 3 days (reference value: 3.85 +/- 0.9); assay type: functional
[14] = tested on: Helicoverpa armigera; experiment: Antifeedant activity against fourth-instar larva of Helicoverpa armigera fed on compound treated artificial diet assessed as relative growth rate ratio per unit weight per day at 100 ppm after 3 days (reference value: 0.8 +/- 0.03); assay type: functional
[15] = tested on: Helicoverpa armigera; experiment: Antifeedant activity against fourth-instar larva of Helicoverpa armigera fed on compound treated artificial diet assessed as relative growth rate ratio per unit weight per day at 50 ppm after 3 days (reference value: 0.8 +/- 0.03); assay type: functional
[16] = tested on: Helicoverpa armigera; experiment: Antifeedant activity against third-instar larva of Helicoverpa armigera assessed as growth inhibition after 7 days by dietary assay; assay type: functional, organism-based
[17] = tested on: Helicoverpa armigera; experiment: Antifeedant activity against pre-starved third-instar larva of Helicoverpa armigera after 6 hr by choice feeding assay; assay type: functional
Method in brief: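 H. armigera from lab culture on artificial diet, 27±1 °C, 16:8 LD. Single 2–10-h-old third instar, starved 4 h, in 9-cm Petri dish. Two preweighed diet cubes with compound (25–100 ppm) alternated with two control cubes. Consumption per cube measured after 6 h. 10 replicates per concentration. Deterrence index = (C − T)/(C + T) × 100.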

[18] = tested on: Helicoverpa armigera; experiment: Antifeedant activity against pre-starved third-instar larva of Helicoverpa armigera assessed as decrease in feeding after 6 hr by choice feeding assay relative to control; assay type: functional, organism-based
Method in brief: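 Diet choice test in 9-cm Petri dishes: two preweighed cubes of diet with compound (25-100 ppm) alternated with two control cubes. A single 2- to 10-h-old third instar, pre-starved 4 h, was placed centrally. Consumption of each cube was weighed after 6 h, with 10 replicates per concentration. Deterrence index = (C − T)/(C + T) × 100.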

[19] = tested on: Helicoverpa armigera; experiment: Antifeedant activity against third-instar larva of Helicoverpa armigera assessed as decrease in weight gain at 2 to 10 ug/larva applied topically measured after 7 days relative to control; assay type: functional, organism-based; method in brief: as §1
[20] = tested on: Helicoverpa armigera; experiment: Antifeedant activity against neonate larva of Helicoverpa armigera assessed as growth inhibition after 7 days by dietary assay; assay type: functional, organism-based; settings: for EC95: Helicoverpa armigera, feed or water, 168 h
Method in brief: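 Two 24-h-old neonates were placed per cup on 1 g fresh-weight treated artificial diet. Cups were held in a tray lined with moist filter paper at 27±2 °C under 16:8 LD. Growth was taken from larval weight after 7 d as % of control, with mortality recorded. Forty larvae were used per concentration. EC50 was obtained by regression analysis.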

[21] = tested on: Helicoverpa armigera; experiment: Antifeedant activity against neonate larva of Helicoverpa armigera assessed as decrease in consumption of diet after 7 days by dietary assay; assay type: functional

Row | Compound | Activity [1] | growth inhibition (GI) [2] [%] | inhibition at 100 ppm [3] [%] | Activity [4] [%] | Activity [5] [%] | Ratio [6] | Ratio [7] | Ratio [8] | Ratio [9] | Activity [10] [%] | Activity [11] [%] | Ratio [12] | Ratio [13] | Ratio [14] | Ratio [15] | EC50 [16] [ppm] | Activity [18] | Activity [19] | EC50 [20] [ppm] | EC95 [20] [µg/mL] | further results
1 | C=C1[C@@H]([C@@]2(C)[C@@H](OC(C)=O)CC(=O)O[C@](C)(COC(C)=O)[C@@H]2C(=O)OC)[C@@H](OC=O)[C@H](OC(=O)[C@H](O)[C@H](C)CC)[C@@]2(C)[C@H](c3ccoc3)CC(=O)[C@]12O [PRIEURIANIN] | inactive | 60 | 57.7 | 21.6 | 22.1 | 3.79 | 3.74 | 0.82 | 0.83 | 19.8 | 20 | 1.63 | 2.04 | 0.32 | 0.41 | 92.2 | Active | inactive | 18.8 | 169 (≈ 226 µM) | DI50 [17]: 91.4 ppm
2 | C=C1[C@@H]([C@@]2(C)[C@@H](OC(C)=O)CC(=O)O[C@](C)(COC(C)=O)[C@@H]2CC(=O)OC)[C@@H](OC=O)[C@H](OC(=O)[C@H](OC(C)=O)[C@H](C)CC)[C@]2(C)[C@@H](c3ccoc3)C[C@H]3O[C@]132 | inactive | 60 | 72.8 | 21.3 | 22.1 | 3.78 | 3.74 | 0.8 | 0.85 | 19 | 20.1 | 1.08 | 1.74 | 0.2 | 0.35 | 45.7 | Active | inactive | 2.6 | 30.8 (≈ 39 µM) | DI50 [17]: 48.3 ppm; Activity [21]: Dose-dependent effect; Activity ([21]; record 2): 50.2%
3 | C/C=C(\C)C(=O)O[C@H]1C[C@@H](OC(C)=O)[C@@]2(C(=O)OC)CO[C@H]3[C@@H](O)[C@@](C)([C@]45O[C@@]4(C)[C@@H]4C[C@H]5O[C@@H]5OC=C[C@@]54O)[C@H]4[C@]1(CO[C@]4(O)C(=O)OC)[C@@H]32 [AZADIRACHTIN A] | – | ≤ 75 | ≤ 76 | – | – | – | – | – | – | – | – | – | – | – | – | 0.4 | – | – | 0.26 | 1.46 (≈ 2.03 µM) | –
4 | C=C1[C@@H]([C@@]2(C)[C@@H](OC(C)=O)CC(=O)O[C@](C)(COC(C)=O)[C@@H]2CC(=O)OC)[C@@H](OC=O)[C@H](OC(=O)[C@H](O)[C@H](C)CC)[C@]2(C)[C@@H](c3ccoc3)C[C@H]3O[C@]132 | inactive | 60 | 69.1 | 25.9 | 25.2 | 3.36 | 3.48 | 0.87 | 0.88 | 26.4 | 26.2 | 1.06 | 1.38 | 0.28 | 0.36 | 55.7 | Active | inactive | 3.2 | 30.6 (≈ 41 µM) | Activity [21]: Dose-dependent effect; Activity ([21]; record 2): 50.2%
